Results taken from ChEMBL document CHEMBL1128718, “2-Substituted penems with amino acid-related side chains: synthesis and antibacterial activity of a new series of beta-lactam antibiotics” (1995).
In brackets after ≈: the same amount, converted by molar mass.

Key:
Assay type in all cases: functional
Aeromonas = assay: In Vitro Anti Bacterial Activity (MIC90) against 90% of tested clinical Isolates of Aeromonas species(21)
Method in brief: (§1)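 Over 500 clinical isolates tested in total; the line gives the isolate count. MIC90 for aerobes by dilution in Mueller Hinton 2 medium, inoculum 10⁴ cells/mL, incubated 24 h at 37 °C.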

[1] = system: Acinetobacter calcoaceticus subsp. anitratus; assay: In Vitro Anti Bacterial Activity (MIC90) against 90% of tested clinical Isolates of Acinetobacter anitratus(20); method in brief: as §1
Moraxella catarrhalis = assay: In Vitro Anti Bacterial Activity (MIC90) against 90% of tested clinical Isolates of Branhamella catarrhalis(27)
Bacteroides fragilis = assay: In Vitro Anti Bacterial Activity (MIC90) against 90% of tested clinical Isolates of Bacteroides fragilis(15)
Method in brief: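 Anaerobic clinical isolates. MIC90 by dilution in Wilkins-Chalgren agar, inoculum 10⁵ cells/mL, incubated 24–48 h at 37 °C.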

Clostridium perfringens = assay: In Vitro Anti Bacterial Activity (MIC90) against 90% of tested clinical Isolates of Clostridium perfringens(27)
Method in brief: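 MIC90 over clinical isolates of this anaerobic species, taken from the MIC distribution. Anaerobes were tested on Wilkins-Chalgren agar with an inoculum of 10⁵ cells/mL and incubated 24–48 h at 37 °C.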

Citrobacter freundii = assay: In Vitro Anti Bacterial Activity (MIC90) against 90% of tested clinical Isolates of Citrobacter freundii(20); method in brief: as §1
Enterococcus faecalis [2] = assay: In Vitro Anti Bacterial Activity (MIC90) against 90% of tested clinical Isolates of Enterococcus faecalis(47); method in brief: as §1
Enterococcus faecium = assay: In Vitro Anti Bacterial Activity (MIC90) against 90% of tested clinical Isolates of Enterococcus faecium(47); method in brief: as §1
Escherichia coli [3] = assay: In Vitro Anti Bacterial Activity (MIC90) against 90% of tested clinical Isolates of Escherichia coli; method in brief: as §1
Klebsiella aerogenes = assay: In Vitro Anti Bacterial Activity (MIC90) against 90% of tested clinical Isolates of Enterobacter aerogenes(19); method in brief: as §1
Escherichia coli [4] = assay: In Vitro antibacterial activity against (Ec L) Escherichia coli […] strain
Method in brief: (§2)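 Panel of standard ATCC strains plus modified strains: methicillin-resistant, hyperpermeable, β-lactamase-producing (TEM1, TEM2, SHV) and β-lactamase-lacking. MIC determined in Mueller Hinton 2 medium, inoculum 10⁴ cells/mL, incubated 24 h at 37 °C.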

Escherichia coli [5] = assay: In Vitro antibacterial activity against (Ec SHV) Escherichia coli […] strain; method in brief: as §2
Escherichia coli [6] = assay: In Vitro antibacterial activity against (Ec TEM1) Escherichia coli […] strain; method in brief: as §2
Escherichia coli [7] = assay: In Vitro antibacterial activity against (Ec TEM2) Escherichia coli […] strain; method in brief: as §2
Haemophilus influenzae = assay: In Vitro Anti Bacterial Activity (MIC90) against 90% of tested clinical Isolates of Haemophilus Influenzae(21)
Method in brief: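 Clinical isolates. MIC90 in Haemophilus Test Medium Base plus Haemophilus Test Medium Supplement, inoculum 10⁴ cells/mL, incubated 24–48 h at 37 °C.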

Klebsiella pneumoniae = assay: In Vitro Anti Bacterial Activity (MIC90) against 90% of tested clinical Isolates of Klebsiella pneumoniae(20); method in brief: as §1
Listeria monocytogenes = assay: In Vitro Anti Bacterial Activity (MIC90) against 90% of tested clinical Isolates of Listeria monocytogenes (20); method in brief: as §1
Morganella morganii = assay: In Vitro Anti Bacterial Activity (MIC90) against 90% of tested clinical Isolates of Morganella morganii(10); method in brief: as §1
Pseudomonas aeruginosa [8] = assay: In Vitro antibacterial activity against (Pa G242) hyperpermeable Pseudomonas aeruginosa strain; method in brief: as §2
Pseudomonas aeruginosa [9] = assay: In Vitro antibacterial activity against (Pa) Pseudomonas aeruginosa ATCC 27853; method in brief: as §2
Pseudomonas aeruginosa [10] = assay: In Vitro antibacterial activity against (Pa) hyperpermeable Pseudomonas aeruginosa […] strain; method in brief: as §2
Proteus vulgaris = assay: In Vitro Anti Bacterial Activity (MIC90) against 90% of tested clinical Isolates of Proteus vulgaris(10); method in brief: as §1
Providencia stuartii = assay: In Vitro Anti Bacterial Activity (MIC90) against 90% of tested clinical Isolates of Providencia stuartii(10); method in brief: as §1
Providencia rettgeri = assay: In Vitro Anti Bacterial Activity (MIC90) against 90% of tested clinical Isolates of Providencia rettgeri(10); method in brief: as §1
Proteus mirabilis = assay: In Vitro Anti Bacterial Activity (MIC90) against 90% of tested clinical Isolates of Proteus mirabilis(16); method in brief: as §1
Pseudomonas aeruginosa [11] = assay: In Vitro Anti Bacterial Activity (MIC90) against 90% of tested clinical Isolates of Pseudomonas aeruginosa(11); method in brief: as §1
[12] = system: Staphylococcus epidermidis; assay: In Vitro Anti Bacterial Activity (MIC90) against 90% of tested clinical Isolates of Staphylococcus epidermidis (13); method in brief: as §1
Streptococcus agalactiae = assay: In Vitro Anti Bacterial Activity (MIC90) against 90% of tested clinical Isolates of Streptococcus agalactiaeB(21)
Staphylococcus aureus [13] = assay: In Vitro Anti Bacterial Activity (MIC90) against 90% of tested clinical Isolates of Staphylococcus aureus MS (6); method in brief: as §1
Staphylococcus aureus [14] = assay: In Vitro Anti Bacterial Activity (MIC90) against 90% of tested clinical Isolates of Staphylococcus aureus MV (20)
Staphylococcus aureus [15] = assay: In vitro antibacterial activity against Sa MR(I) heterogeneous methicillin resistant Staphylococcus aureus
Method in brief: (§3)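 MIC was determined in Mueller Hinton 2 medium with an inoculum of 10⁴ cells/mL and incubation for 24 h at 37 °C. Strains: Sa(I) is S. aureus ATCC 29213; Sa MR(I) is a heterogeneous methicillin-resistant S. aureus; Sa MR(II) is a homogeneous methicillin-resistant S. aureus.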

Staphylococcus aureus [16] = assay: In vitro antibacterial activity against Sa MR(II) homogeneous methicillin resistant Staphylococcus aureus; method in brief: as §3
Staphylococcus aureus [17] = assay: In vitro antibacterial activity against Sa(I) Staphylococcus aureus ATCC 29213; method in brief: as §3
Staphylococcus aureus [18] = assay: In vitro antibacterial activity against Sa(II) Staphylococcus aureus ATCC 25923; method in brief: as §2
Streptococcus pyogenes = assay: In Vitro Anti Bacterial Activity (MIC90) against 90% of tested clinical Isolates of Streptococcus pyogenes(31)
Streptococcus pneumoniae = assay: In Vitro Anti Bacterial Activity (MIC90) against 90% of tested clinical Isolates of Streptococcus pneumoniae (23)
Yersinia sp. = assay: In Vitro Anti Bacterial Activity (MIC90) against 90% of tested clinical Isolates of Yersinia species(20); settings: Yersinia sp. (in: enterobacteria)
[19] = system: Stenotrophomonas maltophilia; assay: In Vitro Anti Bacterial Activity (MIC90) against 90% of tested clinical Isolates of Xanthomonas maltophilia(9); method in brief: as §1
Escherichia coli [20] = assay: In Vitro antibacterial activity against (Ec DC2) hyperpermeable Escherichia coli strain; method in brief: as §2
Enterococcus faecalis [21] = assay: In Vitro antibacterial activity against (Ef) Enterococcus faecalis ATCC 29212; method in brief: as §2
Escherichia coli [22] = assay: In Vitro antibacterial activity against (Ec) Escherichia coli ATCC 25922; method in brief: as §2

C[C@@H](O)[C@H]1C(=O)N2C(C(=O)O)=C(CN3CCC[C@H]3C(N)=O)S[C@H]12
MIC90 (Aeromonas): 0.5 µg/mL (≈ 1.46 µM)
MIC90 [1]: 16 µg/mL (≈ 46.9 µM)
MIC90 (Moraxella catarrhalis): 0.25 µg/mL (≈ 0.732 µM)
MIC90 (Bacteroides fragilis): 16 µg/mL (≈ 46.9 µM)
MIC90 (Clostridium perfringens): 1 µg/mL (≈ 2.93 µM)
MIC90 (Citrobacter freundii): 0.5 µg/mL (≈ 1.46 µM)
MIC90 (Enterococcus faecalis [2]): 8 µg/mL (≈ 23.4 µM)
MIC90 (Enterococcus faecium): > 64 µg/mL
MIC90 (Escherichia coli [3]): 0.12 µg/mL (≈ 0.352 µM)
MIC90 (Klebsiella aerogenes): 16 µg/mL (≈ 46.9 µM)
MIC (Escherichia coli [4]): 2 µg/mL (≈ 5.86 µM)
MIC (Escherichia coli [5]): 2 µg/mL (≈ 5.86 µM)
MIC (Escherichia coli [6]): 2 µg/mL (≈ 5.86 µM)
MIC (Escherichia coli [7]): 2 µg/mL (≈ 5.86 µM)
MIC90 (Haemophilus influenzae): 4 µg/mL (≈ 11.7 µM)
MIC90 (Klebsiella pneumoniae): 0.5 µg/mL (≈ 1.46 µM)
MIC90 (Listeria monocytogenes): 0.5 µg/mL (≈ 1.46 µM)
MIC90 (Morganella morganii): 4 µg/mL (≈ 11.7 µM)
MIC (Pseudomonas aeruginosa [8]): 2 µg/mL (≈ 5.86 µM)
MIC (Pseudomonas aeruginosa [9]): 64 µg/mL (≈ 187 µM)
MIC (Pseudomonas aeruginosa [10]): 1 µg/mL (≈ 2.93 µM)
MIC90 (Proteus vulgaris): 4 µg/mL (≈ 11.7 µM)
MIC90 (Providencia stuartii): 4 µg/mL (≈ 11.7 µM)
MIC90 (Providencia rettgeri): 4 µg/mL (≈ 11.7 µM)
MIC90 (Proteus mirabilis): 4 µg/mL (≈ 11.7 µM)
MIC90 (Pseudomonas aeruginosa [11]): > 64 µg/mL
MIC90 [12]: 0.12 µg/mL (≈ 0.352 µM)
MIC90 (Streptococcus agalactiae): 0.03 µg/mL (≈ 0.0879 µM)
MIC90 (Staphylococcus aureus [13]): 0.06 µg/mL (≈ 0.176 µM)
MIC90 (Staphylococcus aureus [14]): 8 µg/mL (≈ 23.4 µM)
MIC (Staphylococcus aureus [15]): 0.5 µg/mL (≈ 1.46 µM)
MIC (Staphylococcus aureus [16]): 2 µg/mL (≈ 5.86 µM)
MIC (Staphylococcus aureus [17]): 0.12 µg/mL (≈ 0.352 µM)
MIC (Staphylococcus aureus [18]): 0.015 µg/mL (≈ 0.0439 µM)
MIC90 (Streptococcus pyogenes): 0.06 µg/mL (≈ 0.176 µM)
MIC90 (Streptococcus pneumoniae): 0.06 µg/mL (≈ 0.176 µM)
MIC90 (Yersinia sp.): 0.25 µg/mL (≈ 0.732 µM)
MIC90 [19]: > 64 µg/mL
MIC (Escherichia coli [20]): 2 µg/mL (≈ 5.86 µM)

C[C@@H](O)[C@H]1C(=O)N2C(C(=O)O)=C(CN3C[C@H](O)C[C@H]3C(N)=O)S[C@H]12
MIC90 (Aeromonas): 2 µg/mL (≈ 5.6 µM)
MIC90 [1]: 16 µg/mL (≈ 44.8 µM)
MIC90 (Moraxella catarrhalis): 1 µg/mL (≈ 2.8 µM)
MIC90 (Bacteroides fragilis): 32 µg/mL (≈ 89.5 µM)
MIC90 (Clostridium perfringens): 0.25 µg/mL (≈ 0.7 µM)
MIC90 (Citrobacter freundii): 1 µg/mL (≈ 2.8 µM)
MIC90 (Enterococcus faecalis [2]): 8 µg/mL (≈ 22.4 µM)
MIC90 (Enterococcus faecium): > 64 µg/mL
MIC (Enterococcus faecalis [21]): 2 µg/mL (≈ 5.6 µM)
MIC90 (Escherichia coli [3]): 0.015 µg/mL (≈ 0.042 µM)
MIC90 (Klebsiella aerogenes): 16 µg/mL (≈ 44.8 µM)
MIC (Escherichia coli [4]): 0.03 µg/mL (≈ 0.0839 µM)
MIC (Escherichia coli [5]): 0.25 µg/mL (≈ 0.7 µM)
MIC (Escherichia coli [6]): 0.12 µg/mL (≈ 0.336 µM)
MIC (Escherichia coli [7]): 0.25 µg/mL (≈ 0.7 µM)
MIC (Escherichia coli [22]): 0.03 µg/mL (≈ 0.0839 µM)
MIC90 (Haemophilus influenzae): 4 µg/mL (≈ 11.2 µM)
MIC90 (Klebsiella pneumoniae): 0.5 µg/mL (≈ 1.4 µM)
MIC90 (Listeria monocytogenes): 0.12 µg/mL (≈ 0.336 µM)
MIC90 (Morganella morganii): 8 µg/mL (≈ 22.4 µM)
MIC (Pseudomonas aeruginosa [8]): 0.06 µg/mL (≈ 0.168 µM)
MIC (Pseudomonas aeruginosa [9]): > 64 µg/mL
MIC (Pseudomonas aeruginosa [10]): 0.2 µg/mL (≈ 0.56 µM)
MIC90 (Proteus vulgaris): 4 µg/mL (≈ 11.2 µM)
MIC90 (Providencia stuartii): 4 µg/mL (≈ 11.2 µM)
MIC90 (Providencia rettgeri): 4 µg/mL (≈ 11.2 µM)
MIC90 (Proteus mirabilis): 4 µg/mL (≈ 11.2 µM)
MIC90 (Pseudomonas aeruginosa [11]): > 64 µg/mL
MIC90 [12]: 1 µg/mL (≈ 2.8 µM)
MIC90 (Streptococcus agalactiae): 0.06 µg/mL (≈ 0.168 µM)
MIC90 (Staphylococcus aureus [13]): 0.12 µg/mL (≈ 0.336 µM)
MIC90 (Staphylococcus aureus [14]): > 32 µg/mL
MIC (Staphylococcus aureus [15]): 0.25 µg/mL (≈ 0.7 µM)
MIC (Staphylococcus aureus [16]): 8 µg/mL (≈ 22.4 µM)
MIC (Staphylococcus aureus [17]): 0.12 µg/mL (≈ 0.336 µM)
MIC (Staphylococcus aureus [18]): 0.12 µg/mL (≈ 0.336 µM)
MIC90 (Streptococcus pyogenes): 0.03 µg/mL (≈ 0.0839 µM)
MIC90 (Streptococcus pneumoniae): 0.03 µg/mL (≈ 0.0839 µM)
MIC90 (Yersinia sp.): 0.15 µg/mL (≈ 0.42 µM)
MIC90 [19]: > 64 µg/mL
MIC (Escherichia coli [20]): 0.12 µg/mL (≈ 0.336 µM)
